Measured values: ChEMBL document CHEMBL1126768, “A mechanism-based inactivation study of neutral endopeptidase 24.11” (J Med Chem, 1993)

Experiments:
[1] = biological target: T1, Angiotensin-converting enzyme (Rattus norvegicus, UniProt P47820); assay: Inhibition constant determined for Angiotensin I converting enzyme
T1 sequence (P47820 whole entry): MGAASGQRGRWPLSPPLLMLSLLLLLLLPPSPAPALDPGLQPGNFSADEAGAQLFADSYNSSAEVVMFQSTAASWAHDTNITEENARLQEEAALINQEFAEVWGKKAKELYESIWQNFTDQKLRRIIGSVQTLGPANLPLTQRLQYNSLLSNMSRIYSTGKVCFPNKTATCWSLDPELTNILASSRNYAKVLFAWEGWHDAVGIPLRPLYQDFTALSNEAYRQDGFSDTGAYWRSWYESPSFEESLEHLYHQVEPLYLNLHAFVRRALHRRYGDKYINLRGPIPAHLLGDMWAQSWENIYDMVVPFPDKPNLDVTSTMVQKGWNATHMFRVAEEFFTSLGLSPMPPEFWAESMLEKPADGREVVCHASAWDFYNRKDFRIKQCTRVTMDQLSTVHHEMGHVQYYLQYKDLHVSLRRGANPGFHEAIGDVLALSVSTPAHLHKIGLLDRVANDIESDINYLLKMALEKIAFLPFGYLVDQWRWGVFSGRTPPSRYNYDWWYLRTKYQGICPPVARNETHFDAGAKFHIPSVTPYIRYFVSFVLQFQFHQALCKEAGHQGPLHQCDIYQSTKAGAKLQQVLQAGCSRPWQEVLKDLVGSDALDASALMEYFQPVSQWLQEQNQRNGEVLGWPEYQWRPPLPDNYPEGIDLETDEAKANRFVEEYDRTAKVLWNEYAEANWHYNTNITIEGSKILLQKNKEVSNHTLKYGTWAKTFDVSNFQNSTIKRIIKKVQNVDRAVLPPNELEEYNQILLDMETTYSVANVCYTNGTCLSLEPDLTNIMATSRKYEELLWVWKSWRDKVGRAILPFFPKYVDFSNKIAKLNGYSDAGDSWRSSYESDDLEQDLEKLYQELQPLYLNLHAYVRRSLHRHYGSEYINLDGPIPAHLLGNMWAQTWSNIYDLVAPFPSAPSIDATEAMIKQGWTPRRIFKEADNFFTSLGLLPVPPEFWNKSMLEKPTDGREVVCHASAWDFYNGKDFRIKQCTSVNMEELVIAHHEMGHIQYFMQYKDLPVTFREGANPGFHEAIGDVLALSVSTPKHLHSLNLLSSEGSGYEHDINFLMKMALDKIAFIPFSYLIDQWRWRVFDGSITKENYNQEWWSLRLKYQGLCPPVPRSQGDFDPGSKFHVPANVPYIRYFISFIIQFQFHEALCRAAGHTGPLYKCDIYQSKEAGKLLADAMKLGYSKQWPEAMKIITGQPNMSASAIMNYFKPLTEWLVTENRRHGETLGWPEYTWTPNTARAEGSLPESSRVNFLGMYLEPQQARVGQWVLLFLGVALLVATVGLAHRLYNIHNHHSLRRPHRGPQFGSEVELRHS

Neprilysin [2] = biological target: T2, Neprilysin (Homo sapiens, UniProt P08473); assay: Inhibition constant determined for Neutral endopeptidase (NEP)
T2 sequence (P08473 whole entry): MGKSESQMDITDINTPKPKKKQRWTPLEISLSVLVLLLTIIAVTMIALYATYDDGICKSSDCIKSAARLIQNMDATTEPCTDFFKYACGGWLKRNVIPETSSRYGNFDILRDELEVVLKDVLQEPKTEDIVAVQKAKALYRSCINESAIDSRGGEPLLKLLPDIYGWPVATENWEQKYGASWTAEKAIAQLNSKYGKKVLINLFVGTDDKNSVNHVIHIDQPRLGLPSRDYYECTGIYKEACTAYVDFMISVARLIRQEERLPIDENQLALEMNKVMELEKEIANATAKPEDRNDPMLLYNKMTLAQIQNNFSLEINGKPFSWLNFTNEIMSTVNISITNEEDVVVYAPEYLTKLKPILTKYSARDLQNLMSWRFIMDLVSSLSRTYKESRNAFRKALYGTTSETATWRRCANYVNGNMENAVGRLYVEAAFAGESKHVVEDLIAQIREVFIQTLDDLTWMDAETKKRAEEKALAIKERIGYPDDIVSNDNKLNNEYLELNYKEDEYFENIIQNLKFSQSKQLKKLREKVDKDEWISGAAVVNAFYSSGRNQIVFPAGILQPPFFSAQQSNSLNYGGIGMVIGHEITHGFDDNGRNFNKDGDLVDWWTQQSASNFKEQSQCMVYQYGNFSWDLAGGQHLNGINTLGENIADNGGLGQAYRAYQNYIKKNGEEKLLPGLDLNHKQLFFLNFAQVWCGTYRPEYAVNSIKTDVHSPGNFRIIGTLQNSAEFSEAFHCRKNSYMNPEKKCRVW
Procedure, shortened: (§1)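 Reversible inhibition of recombinant human NEP (0.5 μM final), tested with inactivator at 1–50 μM in 50 mM HEPES pH 7.4 plus 5% p-dioxane. DAGNPG substrate was used at 100 and 500 μM. NEP was added last and activity was read immediately by continuous fluorescence (ex 342, em 562 nm).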

Neprilysin [3] = biological target: T2, Neprilysin; assay: Inhibition constant determined for neutral endopeptidase (NEP); procedure, shortened: as §1
[4] = biological target: T1, Angiotensin-converting enzyme; assay: Inhibition constant determined for angiotensin converting enzyme (ACE)

Compound	Ki [1] [µM]	Ki (Neprilysin [2]) [µM]	Ki (Neprilysin [3]) [µM]	Ki [4] [µM]
N#CCC(=O)NC(Cc1ccccc1)C(=O)NC(Cc1ccccc1)C(=O)O (centres undefined)	65	17	–	–
N#CCC(=O)CC(Cc1ccccc1)C(=O)NC(Cc1ccccc1)C(=O)O (centres undefined)	–	–	14	> 10000
